Data: ChEMBL document CHEMBL4152382, “Discovery of Tarantula Venom-Derived NaV1.7-Inhibitory JzTx-V Peptide 5-Br-Trp24 Analogue AM-6120 with Systemic Block of Histamine-Induced Pruritis” (J Med Chem, 2018)
Activity calls are given as the source filed them. No cut-off for these calls is given here.

Legend:
[1] = biological target: Sodium channel protein type 9 subunit alpha (Homo sapiens, UniProt Q15858); assay: Inhibition of human Nav1.7 expressed in HEK293 cells at holding potential of -125 mV […] by patchxpress-based electrophysiology assay; format: cell-based
[2] = biological target: Sodium channel protein type 10 subunit alpha (Homo sapiens, UniProt Q9Y5Y9); assay: Inhibition of human Nav1.8 expressed in HEK293 cells after 10 mins by patchxpress-based electrophysiology; format: cell-based
[3] = biological target: Sodium channel protein type 8 subunit alpha (Homo sapiens, UniProt Q9UQD0); assay: Inhibition of human Nav1.6 expressed in HEK293 cells at holding potential of -125 mV […] by patchxpress-based electrophysiology assay; format: cell-based
[4] = MRT in C57/BL6 mouse at 2 mg/kg, sc by LC-MS/MS analysis; format: ADME, organism-based; conditions: in vivo
Method in brief: (§1)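 Male C57Bl/6 mice, n = 3 per time point, given a single 2 mg/kg subcutaneous dose. Plasma levels were quantified by LC-MS/MS over time, and pharmacokinetic parameters were derived from the plasma profiles. Data are reported as mean ± SEM for each time point.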

[5] = Tmax in C57/BL6 mouse at 2 mg/kg, sc by LC-MS/MS analysis; format: ADME, organism-based; conditions: in vivo; method in brief: as §1
Mus musculus [6] = assay: Toxicity in C57/BL6 mouse assessed as effect on locomotor activity at 2 mg/kg, sc by open field assay; format: organism-based; conditions: in vivo
[7] = biological target: Sodium channel protein type 5 subunit alpha (Homo sapiens, UniProt Q14524); assay: Inhibition of human Nav1.5 expressed in HEK293 cells at holding potential of […] after 10 mins by patchxpress-based electrophysiology assay; format: cell-based
[8] = Plasma concentration in C57/BL6 mouse model of histamine-induced pruritis at 1 mg/kg, sc; format: ADME, organism-based; conditions: in vivo
Method in brief: (§2)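 Dosing was 2 h before an intradermal nape injection of histamine (8.15 mM, 100 μL). Scratching was videorecorded for 15 min by blinded experimenters, and peptide plasma concentrations were analysed from the same study.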

[9] = AUCt in C57/BL6 mouse at 2 mg/kg, sc by LC-MS/MS analysis; format: ADME, organism-based; conditions: in vivo; method in brief: as §1
Mus musculus [10] = assay: In vivo inhibition of Nav1.7 in C57/BL6 mouse model of histamine-induced pruritis assessed as reduction in scratching bouts at 1 mg/kg, sc dosed 2 hrs before histamine challenge and measured for 15 mins relative to control; format: functional
Method in brief: (§3)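 Male C57Bl/6 mice aged 8–10 weeks; nape shaved under 3% isoflurane the day before, with 15 min chamber acclimation. Peptide given sc 2 h before intradermal histamine dichloride (8.15 mM, 100 μL); vehicle was PBS with 1% MSA. Scratch bouts video-recorded for 15 min, blinded scoring; n = 8–10 per group; one-way ANOVA with Dunnett's test versus vehicle.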

Mus musculus [11] = assay: In vivo inhibition of Nav1.7 in C57/BL6 mouse model of histamine-induced pruritis assessed as reduction in scratching bouts at 2 mg/kg, sc dosed 2 hrs before histamine challenge and measured for 15 mins relative to control; format: functional; method in brief: as §3
[12] = Ratio of plasma concentration in C57/BL6 mouse model of histamine-induced pruritis at 1 mg/kg, sc to IC50 for Nav1.7 in C57/BL6 mouse DRG neurons by whole cell manual patch clamp assay; format: ADME, organism-based; conditions: in vivo
[13] = Half life in C57/BL6 mouse at 2 mg/kg, sc by LC-MS/MS analysis; format: ADME, organism-based; conditions: in vivo; method in brief: as §1
[14] = Plasma concentration in C57/BL6 mouse at 2 mg/kg, sc after 30 mins by LC-MS/MS analysis; format: ADME, organism-based; conditions: in vivo, 0.5 h; method in brief: as §1
[15] = Inhibition of TTX-resistant sodium channel-mediated currents in C57/BL6 mouse DRG neurons by whole cell manual patch clamp assay; conditions: C57/BL6, DRG neuron
Mus musculus [16] = assay: In vivo inhibition of Nav1.7 in C57/BL6 mouse model of histamine-induced pruritis assessed as reduction in scratching bouts at 0.5 mg/kg, sc dosed 2 hrs before histamine challenge and measured for 15 mins relative to control; format: functional; method in brief: as §3
[17] = Ratio of plasma concentration in C57/BL6 mouse model of histamine-induced pruritis at 0.5 mg/kg, sc to IC50 for Nav1.7 in C57/BL6 mouse DRG neurons by whole cell manual patch clamp assay; format: ADME, organism-based; conditions: in vivo
[18] = biological target: T1, Sodium channel protein type 9 subunit alpha (Mus musculus, UniProt Q62205); assay: Inhibition of Nav1.7 in C57/BL6 mouse DRG neurons assessed as reduction in TTX sensitive sodium channel-mediated currents by whole cell manual patch clamp assay
[19] = Cmax in C57/BL6 mouse at 2 mg/kg, sc by LC-MS/MS analysis; format: ADME, organism-based; set-up: dose 2 mg/kg, route subcutaneous; conditions: in vivo; method in brief: as §1
[20] = Plasma concentration in C57/BL6 mouse model of histamine-induced pruritis at 0.5 mg/kg, sc; format: ADME, organism-based; conditions: in vivo; method in brief: as §2
Mus musculus [21] = assay: Volume of distribution at steady state in C57/BL6 mouse at 2 mg/kg, sc by LC-MS/MS analysis; format: ADME, organism-based; conditions: in vivo; method in brief: as §1
[22] = Plasma concentration in C57/BL6 mouse model of histamine-induced pruritis at 2 mg/kg, sc; format: ADME, organism-based; conditions: in vivo; method in brief: as §2
[23] = Ratio of plasma concentration in C57/BL6 mouse model of histamine-induced pruritis at 2 mg/kg, sc to IC50 for Nav1.7 in C57/BL6 mouse DRG neurons by whole cell manual patch clamp assay; format: ADME, organism-based; conditions: in vivo
[24] = biological target: Sodium channel protein type 4 subunit alpha (Homo sapiens, UniProt P35499); assay: Inhibition of human Nav1.4 expressed in HEK293 cells at holding potential of -125 mV […] by patchxpress-based electrophysiology assay; format: cell-based
[25] = Apparent […] clearance in C57/BL6 mouse at 2 mg/kg, sc by LC-MS/MS analysis; format: ADME, organism-based; conditions: in vivo; method in brief: as §1
[26] = biological target: T1, Sodium channel protein type 9 subunit alpha; assay: Inhibition of mouse Nav1.7 expressed in HEK293 cells after 10 mins by patchxpress-based electrophysiology; format: cell-based
Mus musculus [27] = assay: Toxicity in C57/BL6 mouse assessed as effect on locomotor activity at 1 mg/kg, sc by open field assay; format: organism-based; conditions: in vivo

T1 sequence (Q62205 whole entry): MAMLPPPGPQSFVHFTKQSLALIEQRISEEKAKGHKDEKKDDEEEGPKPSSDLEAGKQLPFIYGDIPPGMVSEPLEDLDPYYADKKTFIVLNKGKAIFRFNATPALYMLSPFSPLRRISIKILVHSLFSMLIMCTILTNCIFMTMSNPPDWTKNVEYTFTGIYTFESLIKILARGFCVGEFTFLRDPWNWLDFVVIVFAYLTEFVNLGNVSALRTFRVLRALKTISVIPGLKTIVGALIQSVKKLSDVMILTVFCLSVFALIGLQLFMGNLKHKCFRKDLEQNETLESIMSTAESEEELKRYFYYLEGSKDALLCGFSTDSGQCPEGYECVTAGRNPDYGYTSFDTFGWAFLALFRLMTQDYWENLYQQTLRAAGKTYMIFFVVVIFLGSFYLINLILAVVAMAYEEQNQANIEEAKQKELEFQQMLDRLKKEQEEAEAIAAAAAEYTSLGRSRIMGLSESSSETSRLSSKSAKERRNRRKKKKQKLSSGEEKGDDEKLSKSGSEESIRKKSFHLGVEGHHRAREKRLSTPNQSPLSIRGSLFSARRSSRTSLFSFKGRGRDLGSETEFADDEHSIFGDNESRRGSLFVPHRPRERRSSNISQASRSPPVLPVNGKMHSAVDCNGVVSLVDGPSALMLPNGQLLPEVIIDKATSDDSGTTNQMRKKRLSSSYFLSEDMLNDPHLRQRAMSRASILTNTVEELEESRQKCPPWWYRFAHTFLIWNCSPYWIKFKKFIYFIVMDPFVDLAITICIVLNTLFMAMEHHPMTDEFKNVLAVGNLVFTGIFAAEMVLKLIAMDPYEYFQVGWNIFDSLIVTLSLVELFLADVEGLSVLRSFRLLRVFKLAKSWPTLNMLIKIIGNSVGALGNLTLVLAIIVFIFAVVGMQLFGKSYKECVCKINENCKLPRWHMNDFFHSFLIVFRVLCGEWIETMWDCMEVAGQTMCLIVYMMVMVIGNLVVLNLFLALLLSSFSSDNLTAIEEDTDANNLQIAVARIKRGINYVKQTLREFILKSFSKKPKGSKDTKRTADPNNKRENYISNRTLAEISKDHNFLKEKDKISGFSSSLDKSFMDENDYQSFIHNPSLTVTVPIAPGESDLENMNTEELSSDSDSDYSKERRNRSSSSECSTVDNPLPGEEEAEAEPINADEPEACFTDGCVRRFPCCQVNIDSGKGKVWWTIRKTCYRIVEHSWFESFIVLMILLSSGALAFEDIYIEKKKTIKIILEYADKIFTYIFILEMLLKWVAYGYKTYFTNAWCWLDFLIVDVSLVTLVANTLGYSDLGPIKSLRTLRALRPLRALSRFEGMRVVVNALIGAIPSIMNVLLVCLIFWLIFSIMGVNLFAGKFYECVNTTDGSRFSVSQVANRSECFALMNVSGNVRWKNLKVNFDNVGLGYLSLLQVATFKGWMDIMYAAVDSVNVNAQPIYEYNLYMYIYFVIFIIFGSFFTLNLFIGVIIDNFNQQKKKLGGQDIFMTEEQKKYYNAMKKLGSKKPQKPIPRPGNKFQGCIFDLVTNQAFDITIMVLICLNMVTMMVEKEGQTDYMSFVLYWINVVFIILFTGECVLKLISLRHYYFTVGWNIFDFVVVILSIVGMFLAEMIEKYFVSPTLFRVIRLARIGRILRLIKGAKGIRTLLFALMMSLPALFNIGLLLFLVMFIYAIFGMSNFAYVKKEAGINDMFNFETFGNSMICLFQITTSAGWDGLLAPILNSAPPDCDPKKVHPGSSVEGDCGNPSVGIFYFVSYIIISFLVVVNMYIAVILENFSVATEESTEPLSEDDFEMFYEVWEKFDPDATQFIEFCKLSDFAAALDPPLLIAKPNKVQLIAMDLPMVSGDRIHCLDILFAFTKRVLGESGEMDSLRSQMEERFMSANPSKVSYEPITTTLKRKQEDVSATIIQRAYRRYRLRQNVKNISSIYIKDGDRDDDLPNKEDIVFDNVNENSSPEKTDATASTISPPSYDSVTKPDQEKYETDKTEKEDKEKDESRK
Sequence of Sodium channel protein type 10 subunit alpha (Q9Y5Y9 whole entry): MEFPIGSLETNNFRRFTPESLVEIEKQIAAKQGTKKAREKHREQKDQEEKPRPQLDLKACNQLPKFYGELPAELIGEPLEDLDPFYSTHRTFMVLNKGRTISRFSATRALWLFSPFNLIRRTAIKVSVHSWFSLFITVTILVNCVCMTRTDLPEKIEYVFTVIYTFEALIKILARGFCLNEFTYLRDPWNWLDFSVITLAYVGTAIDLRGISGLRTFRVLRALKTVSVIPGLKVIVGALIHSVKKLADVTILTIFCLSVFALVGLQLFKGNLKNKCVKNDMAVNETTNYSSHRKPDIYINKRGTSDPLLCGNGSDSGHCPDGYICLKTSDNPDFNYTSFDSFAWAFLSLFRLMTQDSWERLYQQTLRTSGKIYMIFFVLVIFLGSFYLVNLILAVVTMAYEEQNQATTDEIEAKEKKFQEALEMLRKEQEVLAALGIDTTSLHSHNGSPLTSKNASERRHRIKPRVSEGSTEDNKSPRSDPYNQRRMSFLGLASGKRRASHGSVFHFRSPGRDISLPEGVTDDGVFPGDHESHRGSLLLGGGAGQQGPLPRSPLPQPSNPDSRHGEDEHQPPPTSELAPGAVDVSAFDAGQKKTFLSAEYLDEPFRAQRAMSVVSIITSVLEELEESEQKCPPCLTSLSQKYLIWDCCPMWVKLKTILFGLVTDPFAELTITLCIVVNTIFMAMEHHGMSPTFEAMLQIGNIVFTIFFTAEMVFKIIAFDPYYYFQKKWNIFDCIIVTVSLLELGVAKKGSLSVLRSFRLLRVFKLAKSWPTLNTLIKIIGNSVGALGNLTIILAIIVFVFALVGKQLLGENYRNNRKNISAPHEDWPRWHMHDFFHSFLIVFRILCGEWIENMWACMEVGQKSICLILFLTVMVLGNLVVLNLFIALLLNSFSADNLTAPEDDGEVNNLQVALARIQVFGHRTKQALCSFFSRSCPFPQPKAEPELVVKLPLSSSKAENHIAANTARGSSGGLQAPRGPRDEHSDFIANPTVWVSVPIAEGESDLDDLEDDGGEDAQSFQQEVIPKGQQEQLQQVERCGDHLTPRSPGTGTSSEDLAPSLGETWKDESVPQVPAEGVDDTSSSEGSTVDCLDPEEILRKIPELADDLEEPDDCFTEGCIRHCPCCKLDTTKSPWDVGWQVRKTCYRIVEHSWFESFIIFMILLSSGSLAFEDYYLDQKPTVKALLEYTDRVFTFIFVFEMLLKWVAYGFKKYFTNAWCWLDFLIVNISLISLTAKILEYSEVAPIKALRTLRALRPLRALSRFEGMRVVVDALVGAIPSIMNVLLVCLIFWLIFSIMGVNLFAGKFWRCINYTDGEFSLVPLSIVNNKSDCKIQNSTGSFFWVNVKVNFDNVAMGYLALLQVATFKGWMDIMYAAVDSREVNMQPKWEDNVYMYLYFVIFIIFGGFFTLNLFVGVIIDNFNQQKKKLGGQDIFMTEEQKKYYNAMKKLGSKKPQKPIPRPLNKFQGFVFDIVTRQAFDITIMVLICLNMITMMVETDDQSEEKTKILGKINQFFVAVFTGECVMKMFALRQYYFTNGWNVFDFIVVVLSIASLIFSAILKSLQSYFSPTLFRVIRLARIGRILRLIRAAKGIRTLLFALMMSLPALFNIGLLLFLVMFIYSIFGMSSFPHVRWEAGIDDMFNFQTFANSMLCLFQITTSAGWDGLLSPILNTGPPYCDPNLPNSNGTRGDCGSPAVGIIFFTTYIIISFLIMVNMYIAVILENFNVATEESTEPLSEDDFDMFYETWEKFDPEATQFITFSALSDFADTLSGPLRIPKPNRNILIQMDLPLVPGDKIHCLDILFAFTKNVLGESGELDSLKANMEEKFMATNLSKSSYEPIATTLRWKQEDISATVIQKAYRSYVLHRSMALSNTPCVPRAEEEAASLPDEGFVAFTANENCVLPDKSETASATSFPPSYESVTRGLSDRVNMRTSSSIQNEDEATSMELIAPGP

Q: With `C#CC[C@H](NC(=O)[C@@H](N)CCC(=O)O)C(=O)N[C@H]1CSSC[C@@H]2NC(=O)[C@@H]3CSSC[C@@H](C(=O)N[C@@H](CCCNC(=N)N)C(=O)N[C@@H](CCCCN)C(=O)N[C@@H](CCC(=O)O)C(=O)N[C@H](C(N)=O)[C@@H](C)CC)NC(=O)[C@H](Cc4c[nH]c5ccc(Br)cc45)NC(=O)[C@H](CC(C)C)NC(=O)[C@H](CCCCN)NC(=O)[C@H](CSSC[C@H](NC(=O)[C@H]([C@@H](C)O)NC(=O)[C@H](Cc4c[nH]c5ccccc45)NC(=O)[C@H](CCCC)NC(=O)[C@H](Cc4c[nH]c5ccccc45)NC(=O)[C@H](CCCCN)NC(=O)[C@H](CCC(N)=O)NC1=O)C(=O)N[C@@H](CC(=O)O)C(=O)N[C@@H](CO)C(=O)N[C@@H](C)C(=O)N[C@@H](CCCNC(=N)N)C(=O)N[C@@H](C)C(=O)N3)NC(=O)[C@H](CCCNC(=N)N)NC(=O)[C@H](CC(C)C)NC(=O)CNC(=O)[C@H](CCC(=O)O)NC2=O` as the compound, how does the IC50 [1] read?
A: 0.8 nM

Q: What about the IC50 [2] of the same compound?
A: > 1000 nM

Q: And the IC50 [3]?
A: 104 nM

Q: And the MRT [4]?
A: 3.7 h

Q: What about the Tmax [5] of the same compound?
A: 0.5 h

Q: And the Activity (Mus musculus [6])?
A: Non-Toxic

Q: What about the IC50 [7] of the same compound?
A: 6640 nM

Q: And the concentration [8]?
A: 300 nM

Q: What about the AUC(0-t) [9] of the same compound?
A: 4.5 µM·h

Q: What about the inhibition in vivo at 1 mg/kg (Mus musculus [10]) of the same compound?
A: 22.5%

Q: What about the inhibition in vivo at 2 mg/kg (Mus musculus [11]) of the same compound?
A: 88.9%

Q: What about the Ratio [12] of the same compound?
A: 59

Q: And the half-life [13]?
A: 4.95 h

Q: And the Drug uptake [14]?
A: Active

Q: And the IC50 [15]?
A: > 10000 nM

Q: What about the inhibition in vivo at 0.5 mg/kg (Mus musculus [16]) of the same compound?
A: 7.3%

Q: What about the Ratio [17] of the same compound?
A: 24

Q: What about the IC50 [18] of the same compound?
A: 5.1 nM

Q: And the Cmax [19]?
A: 1480 nM

Q: And the concentration [20]?
A: 122 nM

Q: What about the Vdss (Mus musculus [21]) of the same compound?
A: 0.444 L/kg

Q: What about the concentration [22] of the same compound?
A: 535 nM

Q: And the Ratio [23]?
A: 105

Q: And the IC50 [24]?
A: 104 nM

Q: What about the CL/F [25] of the same compound?
A: 2 mL/min/kg

Q: What about the IC50 [26] of the same compound?
A: 5.4 nM

Q: For `C#CC[C@H](N)C(=O)N[C@@H](Cc1ccc(O)cc1)C(=O)N[C@H]1CSSC[C@@H]2NC(=O)[C@@H]3CSSC[C@@H](C(=O)N[C@@H](CCCNC(=N)N)C(=O)N[C@@H](CCCCN)C(=O)N[C@@H](CCC(=O)O)C(=O)N[C@H](C(N)=O)[C@@H](C)CC)NC(=O)[C@H](Cc4c[nH]c5ccccc45)NC(=O)[C@H](CC(C)C)NC(=O)[C@H](CCCCN)NC(=O)[C@H](CSSC[C@H](NC(=O)[C@H]([C@@H](C)O)NC(=O)[C@H](Cc4c[nH]c5ccccc45)NC(=O)[C@H](CCCC)NC(=O)[C@H](Cc4c[nH]c5ccccc45)NC(=O)[C@H](CCCCN)NC(=O)[C@H](CCC(N)=O)NC1=O)C(=O)N[C@@H](CC(=O)O)C(=O)N[C@@H](CO)C(=O)N[C@@H](CCCCN)C(=O)N[C@@H](CCCNC(=N)N)C(=O)N[C@@H](C)C(=O)N3)NC(=O)[C@H](CCCNC(=N)N)NC(=O)[C@H](CC(C)C)NC(=O)CNC(=O)[C@H](CCC(=O)O)NC2=O`, which IC50 [1] is on record?
A: 0.5 nM

Q: And the IC50 [2]?
A: > 1000 nM

Q: What about the IC50 [7] of the same compound?
A: 3070 nM

Q: And the Activity (Mus musculus [27])?
A: Non-Toxic

Q: And the Activity (Mus musculus [10])?
A: inactive

Q: And the Ratio [12]?
A: 6.5

Q: What about the IC50 [18] of the same compound?
A: 9 nM
